This is an account of results in ChEMBL document CHEMBL1122608, “Nitrogen bridgehead compounds. 44. New antiallergic 4H-pyrido[1,2-a]pyrimidin-4-ones. 4” (1984).

Experiment [1] deals with Rattus norvegicus. Description: Antiallergic activity by passive cutaneous anaphylaxis test after intravenous administration. The experiment is classed as functional. As to conditions: read-out: ID50 (the source's name). Summed up: (§1)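 Adult female Sprague-Dawley rats (200 g, five per group) sensitized intradermally at two sites with rat reaginic anti-ovalbumin serum; after 48 h, challenged with chicken ovalbumin 20 mg/kg plus Evans blue 40 mg/kg. Compound iv at 32, 3.2, 0.32 µmol/kg at challenge. Dermal bluing area measured 30 min later; ≥3 doses, ID50 from dose-response regression; Student's t test.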

Experiment [2] concerns Rattus norvegicus. Description: Antiallergic activity was evaluated by passive cutaneous anaphylaxis test after intra venous administration; insoluble. In kind it is functional, organism-based. The essentials:
as §1

In experiment [3] the test system is Rattus norvegicus. Description: Inhibition of histamine release by 50% in rats after intra peritoneal administration. In kind it is functional. Summed up: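 Male Sprague-Dawley rats (~250 g, six per group) passively sensitized ip with anti-ovalbumin reaginic serum, challenged 4 h later with ip ovalbumin 1 mg/rat; compound ip 30 s before antigen, ≥3 doses. Peritoneal fluid taken 3 min post-challenge, centrifuged at 150 g; histamine in supernatant measured fluorometrically (autoanalyzer). ID50 from dose-response regression curve; Student's t test.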

The test system of experiment [4] is Rattus norvegicus. Description: Inhibition of Evans blue extravasation by 50% in rats after intra peritoneal administration. In kind it is functional. The essentials: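 Male Sprague-Dawley rats (~250 g, six per group) sensitized ip with 1 mL anti-ovalbumin reaginic serum; 4 h later Evans blue iv, then ovalbumin 1 mg/rat ip in Tris buffer. Compound ip 30 s before challenge, ≥3 doses. Peritoneal fluid collected at 3 min; extravasated dye read at 615 nm. ID50 from dose-response regression; Student's t test.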

As to `CC1CC(/C=N/c2ccccc2C(=O)O)=C2NC=C(C(=O)O)C(=O)N2C1` (centres undefined), in experiment [1], the ED50 came to 48.1 µmol/kg.
The same measure, in the same setting: for `O=C(O)c1cnc2n(c1=O)CCCC/C2=N\Nc1ccccc1` the value was 14.4 µmol/kg; for `CCOC(=O)C1=CNC2=C(/C=N/c3cccc(C(=O)O)c3)CCC(C)N2C1=O` (centres undefined), 100 µmol/kg.
Same read-out and setting: for `Cc1nc2n(c(=O)c1/C=C/C(=O)O)C(C)CC/C2=N\Nc1ccccc1` (centres undefined) the value was 0.29 µmol/kg.
Regarding `CC1CCC(/C=N/c2ccc(Br)cc2)=C2NC=C(C(=O)O)C(=O)N21` (centres undefined), in experiment [2], the ID50 entry is reported as “Insoluble”.
On the same count and under the same terms, for `CC1CCC(/C=N/c2cccc(Cl)c2)=C2NC=C(C(=O)O)C(=O)N21` (centres undefined) the value was “Insoluble”.
Take `Cc1cccc(/N=C/C2=C3NC=C(C(=O)O)C(=O)N3[C@H](C)CC2)c1`: the ED50 in experiment [1] was 66.9 µmol/kg.
Turning to `CC1CCC(/C=N/c2ccc(Cl)cc2)=C2NC=C(C(=O)O)C(=O)N21` (centres undefined), the ID50 result in experiment [2] is “Insoluble”.
On to `CC1CCC(/C=N/c2cccnc2)=C2NC=C(C(=O)O)C(=O)N21` (centres undefined), for which, in experiment [1], the ED50 came to 2.4 µmol/kg. Further, the ID50 in experiment [3] stood at 100 nmol/kg; in experiment [4], 360 nmol/kg.
On to `CCOc1cccc(/N=C/C2=C3NC=C(C(=O)O)C(=O)N3C(C)CC2)c1` (centres undefined), for which the ID50 entry in experiment [2] is listed as “Insoluble”.
As to `C[C@@H]1CC/C(=N\Nc2ccccc2)c2ncc(C(=O)O)c(=O)n21`, the ED50 in experiment [1] is 54.8 µmol/kg.
As for `CCOC(=O)C1=CNC2=C(/C=N/c3ccccc3)CCC(C)N2C1=O` (centres undefined), the ID50 entry in experiment [2] is on record as “Insoluble”.
On to `CC1CCC(/C=N/c2cccc(C(=O)O)c2)=C2NC=CC(=O)N21` (centres undefined), for which the ED50 in experiment [1] is more than 100 µmol/kg.
The same measure, in the same setting: for `C[C@@H]1CC/C(=N\Nc2ccccc2)c2ncc(/C=C/C(=O)O)c(=O)n21` the value was more than 100 µmol/kg.
With `CC1CCC(/C=N/c2ccccc2)=C2NC(c3ccccc3)=C(/C=C/C(=O)O)C(=O)N21` (centres undefined), the ID50 result in experiment [2] is “Insoluble”.
As to `O=C(O)C1=CNC2=C(/C=N/c3ccccc3C(=O)O)CCCN2C1=O`, the ED50 in experiment [1] is 22.9 µmol/kg.
With `Cc1cccc(/N=C/C2=C3NC=C(C(=O)O)C(=O)N3C(C)CC2)c1` (centres undefined), the ED50 in experiment [1] was 0.8 µmol/kg. Further, the ID50 in experiment [3] was 2 nmol/kg; in experiment [4], 130 nmol/kg.
With `CC1CCC(/C=N/c2cccc(Br)c2)=C2NC=C(C(=O)O)C(=O)N21` (centres undefined), the ID50 result in experiment [2] is “Insoluble”.
As to `CC1CCC(/C=N/c2ccc(CC(=O)O)cc2)=C2NC=C(C(=O)O)C(=O)N21` (centres undefined), the ED50 in experiment [1] was 5.8 µmol/kg. The ID50 in experiment [3] came out at 110 nmol/kg; in experiment [4], 280 nmol/kg.
Take `CC1CC(/C=N/c2ccccc2)=C2NC=C(C(=O)O)C(=O)N21` (centres undefined): the ED50 in experiment [1] is 20.2 µmol/kg.
Consider `O=C(O)C1=CNC2=C(/C=N/c3ccccc3C(=O)O)CCCCN2C1=O`, for which the ED50 in experiment [1] is 68.7 µmol/kg.
With `CC1CCN2C(=O)C(C(=O)O)=CNC2=C1/C=N/c1ccccc1` (centres undefined), in experiment [2], the ID50 result is on record as “Insoluble”.
On to `CCOC(=O)C1=CNC2=C(/C=N/c3ccc(C(=O)O)cc3)CCC(C)N2C1=O` (centres undefined), for which the ED50 in experiment [1] was 67.1 µmol/kg.
Same read-out and setting: for `CC1CCC(/C=N/c2ccccc2F)=C2NC=C(C(=O)O)C(=O)N21` (centres undefined) the value was 14.5 µmol/kg.
As for `CC1CCC(/C=N/c2ccc3ccccc3c2)=C2NC=C(C(=O)O)C(=O)N21` (centres undefined), the ID50 entry in experiment [2] is on record as “Insoluble”.
As to `CC1CCC(/C=N/c2ccccc2C(=O)O)=C2NC=C(C(=O)O)C(=O)N21` (centres undefined), the ED50 in experiment [1] was determined as 1.11 µmol/kg. For the same compound, the ID50 turned out to be 10 nmol/kg in experiment [3] and 140 nmol/kg in experiment [4].
Turning to `CC(=O)c1ccc(/N=C/C2=C3NC=C(C(=O)O)C(=O)N3C(C)CC2)cc1` (centres undefined), in experiment [1], the ED50 turned out to be 0.75 µmol/kg.
For the compound `CC1CCC(/C=N/c2ccccc2O)=C2NC=C(C(=O)O)C(=O)N21` (centres undefined), the ED50 in experiment [1] is 4.11 µmol/kg.
Regarding `Cc1ccc(/N=C/C2=C3NC=C(C(=O)O)C(=O)N3C(C)CC2)cc1` (centres undefined), the ED50 in experiment [1] worked out at 3.6 µmol/kg.
Same read-out and setting: for `CC1CCN2C(=O)C(C(=O)O)=CNC2=C1/C=N/c1ccccc1C(=O)O` (centres undefined) the value was 100 µmol/kg.
Consider `CC1CCC(/C=N/c2ccc(C(F)(F)F)cc2)=C2NC=C(C(=O)O)C(=O)N21` (centres undefined), for which the ED50 in experiment [1] was more than 100 µmol/kg.
`C[C@H]1CC/C(=N\Nc2ccccc2)c2ncc(/C=C/C(=O)O)c(=O)n21`: in experiment [1], the ED50 was determined as 0.15 µmol/kg.
Same read-out and setting: for `CC1CCC(/C=N/c2ccc(C(=O)O)cc2)=C2NC=CC(=O)N21` (centres undefined) the value was more than 100 µmol/kg; for `CC1CC/C(=N\Nc2ccccc2)c2ncc(/C=C/C(=O)O)c(=O)n21` (centres undefined), 0.27 µmol/kg.
Regarding `O=C([O-])c1cc(=O)c2c(OCC(O)COc3cccc4oc(C(=O)[O-])cc(=O)c34)cccc2o1.[Na+].[Na+]` [CROMOLYN SODIUM], in experiment [1], the ED50 was 1 µmol/kg. For the same compound, the figures for the ID50 in experiment [3] and in experiment [4] were 16 nmol/kg and 55 nmol/kg, respectively.
In the case of `CCOC(=O)C1=CNC2=C(/C=N/c3ccccc3C(=O)O)CCC(C)N2C1=O` (centres undefined), in experiment [1], the ED50 stood at 24.8 µmol/kg.
Take `CC1CCCc2ncc(C(=O)O)c(=O)n21` (centres undefined): in experiment [1], the ED50 stood at 240 µmol/kg.
Consider `CC1CCC(=NNc2ccccc2)c2ncc(C(=O)O)c(=O)n21` (centres undefined), for which the ED50 in experiment [1] came out at 0.6 µmol/kg.
The same measure, in the same setting: for `O=C(O)C1=CNC2=C(/C=N/c3ccccc3)CCN2C1=O` the value was 15.4 µmol/kg; for `CC1CCC(/C=N/c2ccc(O)cc2)=C2NC=C(C(=O)O)C(=O)N21` (centres undefined), 1.2 µmol/kg.
As for `CC1CCC(/C=N/c2ccccc2)=C2NC=C(C(=O)O)C(=O)N21` (centres undefined), in experiment [2], the ID50 result is “Insoluble”.
The same measure, in the same setting: for `CC1CCC(/C=N/c2ccc([N+](=O)[O-])cc2)=C2NC=C(C(=O)O)C(=O)N21` (centres undefined) the value was “Insoluble”.
Take `C[C@H]1CC/C(=N\Nc2ccccc2)c2ncc(C(=O)O)c(=O)n21`: the ED50 in experiment [1] turned out to be 0.3 µmol/kg. Besides, the ID50 in experiment [3] worked out at 1 nmol/kg; in experiment [4], 5 nmol/kg.
For the compound `Cc1cccc(/N=C/C2=C3NC=C(C(=O)O)C(=O)N3[C@@H](C)CC2)c1`, the ED50 in experiment [1] amounted to 0.02 µmol/kg.
`COc1ccc(/N=C/C2=C3NC=C(C(=O)O)C(=O)N3C(C)CC2)cc1` (centres undefined): the ID50 entry in experiment [2] is reported as “Insoluble”.
On to `CCOc1ccc(/N=C/C2=C3NC=C(C(=O)O)C(=O)N3C(C)CC2)cc1` (centres undefined), for which the ED50 in experiment [1] came to 8.96 µmol/kg.
Same read-out and setting: for `CC1CCC(/C=N/c2ccc(F)cc2)=C2NC=C(C(=O)O)C(=O)N21` (centres undefined) the value was 10.6 µmol/kg.
